Laboratory results from ChEMBL document CHEMBL1649503, “Alkoxyalkyl esters of 9-(s)-(3-hydroxy-2-phosphonomethoxypropyl) adenine are potent and selective inhibitors of hepatitis B virus (HBV) replication in vitro and in HBV transgenic mice in vivo” (Antimicrob Agents Chemother, 2009).

Columns and labels:
[1] = test system: Mus musculus; test: Toxicity in transgenic mouse at 10 mg/kg, po assessed as mortality after 7 days; assay type: organism-based; set-up: dose 10 mg/kg, route oral; conditions: in vivo, 168 h
[2] = test system: HepG2; test: Drug metabolism in human HepG2 cells assessed as unidentified metabolite uptake at 10 uM after 48 hrs; assay type: ADME, cell-based; conditions: hepg2, 48 h
[3] = Tmax in Swiss-Webster mouse kidney at 10 mg/kg, po after 24 hrs; assay type: ADME, organism-based; set-up: dose 10 mg/kg, route oral
Procedure, shortened: (§1)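 Female Swiss-Webster mice (about 25 g) each got a single 10 mg/kg dose of the 14C-labeled (8-14C) ester (50 mCi/mmol) in 0.7% saline, by oral gavage or ip injection. Blood was taken at 1, 3, 6, 12 and 24 h, and liver, spleen, kidney, lung, heart and brain were excised, washed and weighed. Radioactivity was measured by scintillation counting as µM plasma equivalents or nmol/g tissue, mean of three per time point.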

[4] = Tmax in Swiss-Webster mouse heart at 10 mg/kg, po after 24 hrs; assay type: ADME, organism-based; set-up: dose 10 mg/kg, route oral; procedure, shortened: as §1
[5] = test system: Kidney; test: Cmax in Swiss-Webster mouse kidney assessed per gram of tissue at 10 mg/kg, po after 24 hrs; assay type: ADME, organism-based; set-up: dose 10 mg/kg, route oral; conditions: in vivo; procedure, shortened: as §1
[6] = Oral bioavailability in Swiss-Webster mouse at 10 mg/kg after 24 hrs; assay type: ADME, organism-based; conditions: in vivo
Procedure, shortened: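 Same single 10 mg/kg 14C-labeled dose (50 mCi/mmol, 0.7% saline) given to female Swiss-Webster mice orally or ip. Plasma sampled 1–24 h and counted by liquid scintillation. Relative oral bioavailability came from AUCs of drug plus metabolites, computed as printed: […].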

[7] = test system: Hepatitis B virus; test: Antiviral activity against HBV harboring RNA polymerase M204I mutant gene infected in human HuH7 cells assessed as decrease in viral transient transfection after 5 days; conditions: Huh-7, 5 days
[8] = test system: Liver; test: Cmax in Swiss-Webster mouse liver assessed per gram of tissue at 10 mg/kg, po after 24 hrs; assay type: ADME, organism-based; set-up: dose 10 mg/kg, route oral; conditions: in vivo; procedure, shortened: as §1
[9] = test system: Brain; test: AUC in Swiss-Webster mouse brain assessed per gram of tissue at 10 mg/kg, ip after 24 hrs; assay type: ADME, organism-based; set-up: time < 24 hr, dose 10 mg/kg, route intraperitoneal; conditions: in vivo; procedure, shortened: as §1
[10] = test system: Spleen; test: Cmax in Swiss-Webster mouse spleen assessed per gram of tissue at 10 mg/kg, po after 24 hrs; assay type: ADME, organism-based; set-up: dose 10 mg/kg, route oral; conditions: in vivo; procedure, shortened: as §1
[11] = Tmax in Swiss-Webster mouse plasma at 10 mg/kg, po after 24 hrs; assay type: ADME, organism-based; set-up: dose 10 mg/kg, route oral
Procedure, shortened: (§2)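 Female Swiss-Webster mice (about 25 g) got one 10 mg/kg dose of the 8-14C-labeled ester (50 mCi/mmol) in 0.7% saline, by oral gavage or intraperitoneal injection. Blood was taken at 1, 3, 6, 12 and 24 h. Liver, spleen, kidney, lung, heart and brain were excised, washed and weighed. Drug plus metabolites were measured by liquid scintillation as µM plasma equivalents or nmol/g tissue. Each time point is the mean of three replicates.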

[12] = test system: Liver; test: AUC in Swiss-Webster mouse liver assessed per gram of tissue at 10 mg/kg, ip after 24 hrs; assay type: ADME, organism-based; set-up: time < 24 hr, dose 10 mg/kg, route intraperitoneal; conditions: in vivo; procedure, shortened: as §1
[13] = test system: Brain; test: Cmax in Swiss-Webster mouse brain assessed per gram of tissue at 10 mg/kg, po after 24 hrs; assay type: ADME, organism-based; set-up: dose 10 mg/kg, route oral; conditions: in vivo; procedure, shortened: as §1
[14] = test system: HepG2; test: Drug metabolism in human HepG2 cells assessed as unidentified metabolite uptake at 10 uM after 24 hrs; assay type: ADME, cell-based; conditions: hepg2, 24 h
Procedure, shortened: (§3)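 Nearly confluent HepG2 flasks got 14C-labeled drug (final 10 µM, 50 mCi/mmol) for 24 h. Cells were washed with cold PBS, lysed in water by two freeze-thaw cycles and sonication, then extracted with cold TCA (8% final) and centrifuged at 4°C. Supernatant was counted and analyzed by SAX ion-exchange HPLC, with metabolites assigned by retention versus reference standards.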

[15] = test system: Hepatitis B virus; test: Antiviral activity against HBV infected in transgenic mouse assessed as decrease in liver viral DNA level at 4 mg/kg, po administered daily for 14 days measured post last dose; assay type: functional
Procedure, shortened: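 Homozygous male and female HBV transgenic mice (founder 1.3.32; 22.2 ± 2.8 g) received drug in distilled water by oral gavage, 0.1 ml/10 g, at 7 µmol/kg (4 mg/kg) daily for 14 days. About 0.1 g liver was lysed at necropsy, and DNA was extracted with phenol-chloroform. HBV DNA was measured by qPCR normalized to GAPDH, using duplicate CTs against a dilution standard curve, in relative units/µg cell DNA.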

[16] = Tmax in Swiss-Webster mouse heart at 10 mg/kg, ip after 24 hrs; assay type: ADME, organism-based; set-up: dose 10 mg/kg, route intraperitoneal; procedure, shortened: as §1
[17] = Tmax in Swiss-Webster mouse spleen at 10 mg/kg, po after 24 hrs; assay type: ADME, organism-based; set-up: dose 10 mg/kg, route oral; procedure, shortened: as §2
[18] = Tmax in Swiss-Webster mouse liver at 10 mg/kg, ip after 24 hrs; assay type: ADME, organism-based; set-up: dose 10 mg/kg, route intraperitoneal; procedure, shortened: as §1
[19] = test system: Kidney; test: AUC in Swiss-Webster mouse kidney assessed per gram of tissue at 10 mg/kg, po after 24 hrs; assay type: ADME, organism-based; set-up: time < 24 hr, dose 10 mg/kg, route oral; conditions: in vivo; procedure, shortened: as §1
[20] = test system: Hepatitis B virus; test: Antiviral activity against HBV harboring RNA polymerase L180M mutant gene infected in human HuH7 cells assessed as decrease in viral transient transfection after 5 days; conditions: Huh-7, 5 days
[21] = test system: HepG2; test: Drug metabolism in human HepG2 cells assessed as HPMPApp uptake at 10 uM after 24 hrs; assay type: ADME, cell-based; conditions: hepg2, 24 h; procedure, shortened: as §3
[22] = Tmax in Swiss-Webster mouse liver at 10 mg/kg, po after 24 hrs; assay type: ADME, organism-based; set-up: dose 10 mg/kg, route oral; procedure, shortened: as §1
[23] = test system: Hepatitis B virus; test: Antiviral activity against HBV harboring RNA polymerase L180M/M204V mutant gene infected in human HuH7 cells assessed as decrease in viral transient transfection after 5 days; conditions: Huh-7, 5 days
[24] = test system: Mus musculus; test: Toxicity in transgenic mouse at 30 to 100 mg/kg, po assessed as morbidity after 7 days; assay type: organism-based; set-up: dose 30-100 mg/kg, route oral; conditions: in vivo, 168 h
[25] = test system: Lung; test: Cmax in Swiss-Webster mouse lung assessed per gram of tissue at 10 mg/kg, ip after 24 hrs; assay type: ADME, organism-based; set-up: dose 10 mg/kg, route intraperitoneal; conditions: in vivo; procedure, shortened: as §1
[26] = test system: Mus musculus; test: Toxicity in transgenic mouse at 30 to 100 mg/kg, po assessed as mortality after 7 days; assay type: organism-based; set-up: dose 30-100 mg/kg, route oral; conditions: in vivo, 168 h
[27] = test system: Spleen; test: Cmax in Swiss-Webster mouse spleen assessed per gram of tissue at 10 mg/kg, ip after 24 hrs; assay type: ADME, organism-based; set-up: dose 10 mg/kg, route intraperitoneal; conditions: in vivo; procedure, shortened: as §1

CCCCCCCCCCCCCCCCOCCCOP(=O)(O)CO[C@H](CO)Cn1cnc2c(N)ncnc21
Activity [1]: Non-toxic | Drug uptake [2]: 402 pmol | Tmax [3]: 3 h | Tmax [4]: 1 h | Cmax [5]: 5.07 nmol/g | bioavailability [6]: 64% | EC50 [7]: 1200 nM | EC90 [7]: 4000 nM | Cmax [8]: 21.1 nmol/g | AUC [9]: 0.98 nmol·h/g | Cmax [10]: 0.22 nmol/g | Tmax [11]: 1 h | AUC [12]: 545.1 nmol·h/g | Cmax [13]: 0.07 nmol/g | Drug uptake [14]: 596 pmol | ED50 ([15]; Hepatitis B virus, Liver, 336 h): 0.096 µmol/kg | ED90 ([15]; dose 4 mg/kg): 2.97 µmol/kg | Tmax [16]: 1 h | Tmax [17]: 3 h | Tmax [18]: 1 h | AUC [19]: 68.8 nmol·h/g | EC50 [20]: 1000 nM | EC90 [20]: 3500 nM | Drug uptake [21]: 888 pmol | Tmax [22]: 3 h | EC50 [23]: 700 nM | EC90 [23]: 2800 nM | Activity [24]: Toxic | Cmax [25]: 2.84 nmol/g | Activity [26]: Toxic | Cmax [27]: 1.58 nmol/g
